Read-outs that look alike come from different tables or passages of the source.
What was measured:
[1] = tested on: LRRK2 Ser910/Ser935 phosphorylation; details: intraperitoneal doses of up to 100 mg/Kg; cited from earlier work
LRRK2 = LRRK2 (Mus musculus, UniProt Q5S006); experiment: KiNativ chemical proteomics of tissues from treated animals, LRRK2; format: in vivo; details: for LRRK2 target engagement (KiNativ): spleen
[2] = target: T1, GST-LRRKT[A2016T] (1,326–2,527) (Homo sapiens, UniProt Q5S007, A2016T); experiment: Biochemical inhibition of GST-LRRK2[A2016T]; details: 20 µM Nictide, 100 µM ATP
T1 sequence (Q5S007 1326-2527 A2016T): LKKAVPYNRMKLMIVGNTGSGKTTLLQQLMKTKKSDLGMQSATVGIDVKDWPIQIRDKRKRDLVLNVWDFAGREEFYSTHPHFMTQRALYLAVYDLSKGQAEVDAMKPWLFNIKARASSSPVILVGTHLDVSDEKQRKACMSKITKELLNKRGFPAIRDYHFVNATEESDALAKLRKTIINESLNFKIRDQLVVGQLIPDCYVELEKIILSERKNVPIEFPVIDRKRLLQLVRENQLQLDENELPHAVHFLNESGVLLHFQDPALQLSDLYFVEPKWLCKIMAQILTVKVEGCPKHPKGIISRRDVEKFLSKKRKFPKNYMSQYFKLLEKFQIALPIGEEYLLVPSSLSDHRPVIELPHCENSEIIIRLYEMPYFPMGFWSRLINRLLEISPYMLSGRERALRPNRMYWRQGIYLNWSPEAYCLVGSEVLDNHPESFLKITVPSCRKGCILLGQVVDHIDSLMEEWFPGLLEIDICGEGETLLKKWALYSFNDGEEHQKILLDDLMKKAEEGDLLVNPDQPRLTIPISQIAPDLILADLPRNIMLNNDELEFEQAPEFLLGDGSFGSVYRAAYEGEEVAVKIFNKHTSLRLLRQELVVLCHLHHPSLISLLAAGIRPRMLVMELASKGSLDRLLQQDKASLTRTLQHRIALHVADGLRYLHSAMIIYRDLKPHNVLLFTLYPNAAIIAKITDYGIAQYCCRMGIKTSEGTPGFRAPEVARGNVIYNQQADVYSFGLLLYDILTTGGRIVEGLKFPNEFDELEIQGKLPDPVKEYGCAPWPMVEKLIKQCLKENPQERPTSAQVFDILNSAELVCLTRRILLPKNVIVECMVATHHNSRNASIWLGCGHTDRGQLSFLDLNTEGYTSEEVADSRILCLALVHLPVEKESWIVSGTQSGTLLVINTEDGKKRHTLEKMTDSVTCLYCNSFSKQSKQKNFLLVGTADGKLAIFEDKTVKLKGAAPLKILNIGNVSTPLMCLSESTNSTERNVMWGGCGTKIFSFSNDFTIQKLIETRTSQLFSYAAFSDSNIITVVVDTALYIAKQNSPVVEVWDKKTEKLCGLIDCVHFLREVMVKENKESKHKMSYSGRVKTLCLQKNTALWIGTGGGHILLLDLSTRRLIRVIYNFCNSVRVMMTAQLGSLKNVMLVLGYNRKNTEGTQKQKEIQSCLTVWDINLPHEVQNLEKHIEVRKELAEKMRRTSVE

JNK1/2/3 = experiment: KiNativ chemical proteomics of tissues from treated animals, JNK1/2/3; format: in vivo, mouse
[3] = tested on: >150 protein and lipid kinases; experiment: KiNativ chemical proteomics, other kinases of the panel; format: in vivo, mouse; details: any dose (3–100 mg/kg)
[4] = tested on: LRRK2 Ser910/Ser935 phosphorylation; format: in vivo, mouse
Summary of the method: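 Mice received the test compound intraperitoneally at 100, 50, 30 or 10 mg/kg. Brain, spleen and kidney were collected, and endogenous LRRK2 was resolved by SDS-PAGE. Blots were probed with phospho-specific antibodies to Ser910 and Ser935 and for total LRRK2, with quantitative analysis of the blots.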

panel of 451 kinases = experiment: KinomeScan analysis; format: binding; details: 1 µM
TBK1 = target: T2, TBK1 (Mus musculus, UniProt Q9WUN2); experiment: KiNativ chemical proteomics of tissues from treated animals, TBK1; format: in vivo; details: read-out: TBK1 inhibition (KiNativ)
T2 sequence (Q9WUN2 1-729): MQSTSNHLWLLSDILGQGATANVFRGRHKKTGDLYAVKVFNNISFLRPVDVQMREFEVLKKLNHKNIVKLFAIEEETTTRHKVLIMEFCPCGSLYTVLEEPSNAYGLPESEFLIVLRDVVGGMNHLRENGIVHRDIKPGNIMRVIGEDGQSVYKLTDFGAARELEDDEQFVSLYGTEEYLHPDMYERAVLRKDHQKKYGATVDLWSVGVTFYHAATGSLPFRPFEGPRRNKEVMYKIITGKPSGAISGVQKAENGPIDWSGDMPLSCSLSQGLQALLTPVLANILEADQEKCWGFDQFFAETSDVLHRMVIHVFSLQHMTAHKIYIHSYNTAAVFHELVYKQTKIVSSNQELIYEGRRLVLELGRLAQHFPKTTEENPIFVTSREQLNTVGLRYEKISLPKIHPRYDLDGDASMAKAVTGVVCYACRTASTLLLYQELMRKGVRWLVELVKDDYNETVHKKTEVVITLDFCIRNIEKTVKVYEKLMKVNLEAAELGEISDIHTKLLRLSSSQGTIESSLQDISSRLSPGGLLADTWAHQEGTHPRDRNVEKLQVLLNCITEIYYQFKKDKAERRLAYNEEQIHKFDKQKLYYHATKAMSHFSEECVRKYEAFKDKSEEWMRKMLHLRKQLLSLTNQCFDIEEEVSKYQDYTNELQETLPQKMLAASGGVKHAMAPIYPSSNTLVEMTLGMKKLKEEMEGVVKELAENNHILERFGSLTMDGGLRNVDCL

[5] = tested on: GFP-LRRK2[G2019S+A2016T] in HEK293 cells; experiment: Ser910/Ser935 phosphorylation in HEK293 cells, GFP-LRRK2[G2019S+A2016T]; format: cell-based; details: 90 min
Summary of the method: (§1)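 HEK293 cells stably expressing the GFP-tagged LRRK2 mutant were treated with DMSO or increasing concentrations of test compound for 90 min. A reference LRRK2 inhibitor at 1 μM served as control. Cell lysates were immunoblotted for LRRK2 phospho-Ser910, phospho-Ser935 and total LRRK2.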

[6] = tested on: GFP-LRRK2[A2016T] in HEK293 cells; experiment: Ser910/Ser935 phosphorylation in HEK293 cells, GFP-LRRK2[A2016T]; format: cell-based; details: 90 min
Summary of the method: as §1

Chain of LRRK2 (Q5S006 whole entry): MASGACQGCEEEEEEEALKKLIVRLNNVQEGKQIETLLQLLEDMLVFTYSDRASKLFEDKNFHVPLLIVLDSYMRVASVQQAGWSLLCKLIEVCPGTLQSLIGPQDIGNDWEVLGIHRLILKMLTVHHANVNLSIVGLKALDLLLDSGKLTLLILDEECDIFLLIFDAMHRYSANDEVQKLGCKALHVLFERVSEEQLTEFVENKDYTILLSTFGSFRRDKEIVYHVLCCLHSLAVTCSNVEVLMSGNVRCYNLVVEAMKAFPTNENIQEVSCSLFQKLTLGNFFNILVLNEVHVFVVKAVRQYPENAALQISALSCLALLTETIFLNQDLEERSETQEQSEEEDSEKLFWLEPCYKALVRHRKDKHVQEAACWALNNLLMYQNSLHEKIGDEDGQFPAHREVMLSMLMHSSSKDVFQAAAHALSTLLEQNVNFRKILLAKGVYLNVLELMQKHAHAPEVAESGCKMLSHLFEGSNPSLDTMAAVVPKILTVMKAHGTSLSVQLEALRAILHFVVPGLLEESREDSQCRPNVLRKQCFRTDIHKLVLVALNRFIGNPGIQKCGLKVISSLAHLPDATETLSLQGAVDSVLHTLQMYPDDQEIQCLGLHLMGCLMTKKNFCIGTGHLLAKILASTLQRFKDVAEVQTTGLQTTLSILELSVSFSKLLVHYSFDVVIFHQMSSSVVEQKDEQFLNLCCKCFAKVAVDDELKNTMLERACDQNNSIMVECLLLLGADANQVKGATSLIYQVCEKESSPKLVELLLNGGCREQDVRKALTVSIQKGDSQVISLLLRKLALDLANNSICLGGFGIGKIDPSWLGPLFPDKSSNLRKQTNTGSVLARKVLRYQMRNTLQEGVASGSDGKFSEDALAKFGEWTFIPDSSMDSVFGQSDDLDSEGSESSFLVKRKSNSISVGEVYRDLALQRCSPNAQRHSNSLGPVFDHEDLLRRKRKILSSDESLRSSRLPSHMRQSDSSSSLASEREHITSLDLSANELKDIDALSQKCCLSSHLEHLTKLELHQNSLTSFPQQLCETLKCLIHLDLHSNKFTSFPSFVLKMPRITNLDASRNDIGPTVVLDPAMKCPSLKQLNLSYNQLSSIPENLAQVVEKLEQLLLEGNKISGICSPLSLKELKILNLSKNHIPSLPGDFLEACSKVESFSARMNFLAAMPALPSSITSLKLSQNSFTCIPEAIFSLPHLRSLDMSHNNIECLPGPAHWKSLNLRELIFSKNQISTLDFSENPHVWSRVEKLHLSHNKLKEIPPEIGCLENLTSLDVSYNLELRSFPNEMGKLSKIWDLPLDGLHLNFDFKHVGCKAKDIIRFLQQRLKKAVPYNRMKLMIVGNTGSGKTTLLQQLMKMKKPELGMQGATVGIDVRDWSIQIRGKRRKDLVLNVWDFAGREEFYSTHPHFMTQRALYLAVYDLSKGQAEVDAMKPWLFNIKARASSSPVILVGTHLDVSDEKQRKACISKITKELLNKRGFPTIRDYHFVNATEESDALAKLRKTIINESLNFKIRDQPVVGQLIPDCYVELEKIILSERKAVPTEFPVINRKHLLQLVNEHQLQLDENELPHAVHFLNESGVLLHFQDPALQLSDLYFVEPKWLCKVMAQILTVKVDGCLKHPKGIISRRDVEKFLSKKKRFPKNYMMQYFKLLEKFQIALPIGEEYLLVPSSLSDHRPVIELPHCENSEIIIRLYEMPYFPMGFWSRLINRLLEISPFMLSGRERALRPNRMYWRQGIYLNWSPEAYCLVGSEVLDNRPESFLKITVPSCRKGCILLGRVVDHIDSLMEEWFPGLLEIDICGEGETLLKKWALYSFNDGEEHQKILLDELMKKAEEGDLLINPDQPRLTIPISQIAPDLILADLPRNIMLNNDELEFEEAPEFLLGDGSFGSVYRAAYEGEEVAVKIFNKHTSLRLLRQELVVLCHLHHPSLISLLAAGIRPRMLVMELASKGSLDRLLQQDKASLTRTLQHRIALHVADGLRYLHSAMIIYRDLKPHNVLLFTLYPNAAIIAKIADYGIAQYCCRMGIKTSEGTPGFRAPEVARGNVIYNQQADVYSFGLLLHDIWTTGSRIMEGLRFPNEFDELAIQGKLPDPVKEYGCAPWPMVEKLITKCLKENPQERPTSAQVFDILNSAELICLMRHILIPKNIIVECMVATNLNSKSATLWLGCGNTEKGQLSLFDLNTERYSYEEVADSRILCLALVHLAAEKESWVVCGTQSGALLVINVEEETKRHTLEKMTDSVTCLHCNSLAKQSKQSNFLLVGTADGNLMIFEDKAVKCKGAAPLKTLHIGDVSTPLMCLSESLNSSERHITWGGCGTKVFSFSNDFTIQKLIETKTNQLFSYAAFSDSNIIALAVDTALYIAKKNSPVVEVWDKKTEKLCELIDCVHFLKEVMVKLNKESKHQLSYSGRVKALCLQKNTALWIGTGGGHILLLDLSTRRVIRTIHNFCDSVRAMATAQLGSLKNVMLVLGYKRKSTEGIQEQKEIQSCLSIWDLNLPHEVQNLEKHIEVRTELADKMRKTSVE

For `COc1cc(N2CCOCC2)ccc1Nc1ncc(F)c(Nc2ccccc2NS(C)(=O)=O)n1` [CZC-25146], which “inhibition of phosphorylation of Ser910 and Ser935 of LRRK2 in mouse brain” value [1] is on record?
Its value is “none of these compounds are capable of effectively inhibiting”.

What does the source list for `COc1cc(C(=O)N2CCC(N3CCN(C)CC3)CC2)ccc1Nc1ncc2c(n1)N(C)c1ccccc1C(=O)N2C` [LRRK2-IN-1, reference compound]?
LRRK2 inhibition (KiNativ) (LRRK2; brain, 100 mg/kg): no LRRK2 inhibition; effect of the A2016T mutation on inhibition [2]: dramatic resistance; inhibition of phosphorylation of Ser910 and Ser935 of LRRK2 in mouse brain [1]: none of these compounds are capable of effectively inhibiting

With `CNc1nc(Nc2ccc(C(=O)N3CCOCC3)cc2OC)ncc1Cl` [Compound 4] as the compound, how does the “LRRK2 target engagement (KiNativ)” value (LRRK2; 10 mg/kg) read?
The value was 80–90%.

What about the “LRRK2 target engagement (KiNativ)” value (LRRK2; 30–100 mg/kg) of the same compound?
The value was “greater than 90%”.

And the “JNK1/2/3 inhibition (KiNativ)” value (JNK1/2/3; 50 mg/kg)?
The value was 35–40%.

And the “JNK1/2/3 inhibition (KiNativ)” value (JNK1/2/3; 100 mg/kg)?
Its value is 35–40%.

And the “inhibition of kinases other than LRRK2 (KiNativ)” value [3]?
Its value is no more than 50%.

What about the “effect of the A2016T mutation on inhibition” value [2] of the same compound?
The value was “maintains inhibition of the A2016T mutation”.

What about the “lowest dose inhibiting Ser910 and Ser935 phosphorylation in mouse brain” value ([4]; mouse brain, intraperitoneal delivery) of the same compound?
Its value is 50 mg/kg.

And the “inhibition of LRRK2 Ser910/Ser935 phosphorylation in brain” value ([4]; mouse, intraperitoneal 10 mg/kg)?
Its value is “partial inhibition”.

And the “inhibition of LRRK2 Ser910/Ser935 phosphorylation in brain” value ([4]; mouse, intraperitoneal 30 mg/kg)?
The value was “partial inhibition”.

And the “inhibition of LRRK2 Ser910/Ser935 phosphorylation in tissues” value ([4]; mouse, intraperitoneal 50 mg/kg, all tissues)?
Its value is “near complete inhibition”.

What about the “dephosphorylation of Ser910 and Ser935 of LRRK2 in tissues” value ([4]; mouse, intraperitoneal 100 mg/kg, kidney, spleen and brain) of the same compound?
The value was “near complete dephosphorylation”.

What about the “interactions detected in KinomeScan” value (panel of 451 kinases) of the same compound?
Its value is “no interactions detected with kinases other than G2019S LRRK2 with the exception of one mutant form of c-Kit (L576P)”.

What about the inhibition at 50 mg/kg (TBK1) of the same compound?
Its inhibition at 50 mg/kg is 35 to 40%.

What about the inhibition at 100 mg/kg (TBK1) of the same compound?
The inhibition at 100 mg/kg was 35 to 40%.

What about the “concentration inducing dephosphorylation of Ser910 and Ser935” value [5] of the same compound?
The value was 1 to 3 µM.

And the “concentration inducing dephosphorylation of Ser910 and Ser935” value [6]?
Its value is 1 to 3 µM.

For `COc1cc(N2CCC(N3CCN(C)CC3)CC2)ccc1Nc1ncc(Cl)c(Nc2ccccc2S(=O)(=O)C(C)C)n1` [TAE684], which “inhibition of phosphorylation of Ser910 and Ser935 of LRRK2 in mouse brain” value [1] is on record?
The value was “none of these compounds are capable of effectively inhibiting”.

From publication PMC3467149 (ACS medicinal chemistry letters, 2012)
